GAA850 FXN act: FXN promoter activators, primary screen, cell-based, luciferase luminescence, HEK293 lucGAA850 | activation, % at 6 µM | 0.56% of 360,000 active | HEK293 lucGAA850 FXN promoter luciferase reporter, 24 h; percent of 10 µM SAHA response | AID 540364, 2011;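 active means activation above the average of all compounds screened plus 3 SD, cutoff fixed separately per campaign, cut at about 7.5% in these data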;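 further: 0% = DMSO wells and 100% = 10 µM SAHA wells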
GASC-1 inh: inhibitors of GASC-1 histone demethylase, primary screen, biochemical, fluorescence, DELFIA europium. inhibition, % at 2.35 µM. 0.069% of 330,000 active. GST-JMJD2C(1-420) H3K9me3 demethylation. Lysine-specific demethylase 4C (Homo sapiens), Q9H3R0;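 active means more than half of a compound's replicate wells show inhibition beyond 50%, single wells judged on their own value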;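 further: signal counts dimethyl H3K9 product captured on neutravidin plate; 0% = median of DMSO wells and 100% = 0.3 times that DMSO median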
AHR act: AHR activators, primary screen, cell-based, luminescence, luciferase reporter, human; Aryl hydrocarbon receptor (Homo sapiens), P35869; AHR-responsive luciferase reporter cells; activation, % at 5 µM; 2.5% of 320,000 active; in the data active means activation above about 47%;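 further: 0% = vehicle wells and 100% = reference agonist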
SR-BI DiI inh: inhibitors of SR-BI mediated HDL lipid uptake, primary screen, ldlA[mSR-BI] cells, fluorescence, single point. Scavenger receptor class B member 1 (Mus musculus), Q61009. inhibition, % at 12.5 µM. AID 488896, 2010. 0.96% of 320,000 active. ldlA[mSR-BI] CHO cells, DiI-HDL uptake fluorescence, 3 h;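 active means mean replicate inhibition of at least 70% and a set share of replicates each scoring 70 or more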;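 further: 0% = median of neutral control wells and 100% = median of positive control wells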
Target sequence (Q61009 whole entry, looked up): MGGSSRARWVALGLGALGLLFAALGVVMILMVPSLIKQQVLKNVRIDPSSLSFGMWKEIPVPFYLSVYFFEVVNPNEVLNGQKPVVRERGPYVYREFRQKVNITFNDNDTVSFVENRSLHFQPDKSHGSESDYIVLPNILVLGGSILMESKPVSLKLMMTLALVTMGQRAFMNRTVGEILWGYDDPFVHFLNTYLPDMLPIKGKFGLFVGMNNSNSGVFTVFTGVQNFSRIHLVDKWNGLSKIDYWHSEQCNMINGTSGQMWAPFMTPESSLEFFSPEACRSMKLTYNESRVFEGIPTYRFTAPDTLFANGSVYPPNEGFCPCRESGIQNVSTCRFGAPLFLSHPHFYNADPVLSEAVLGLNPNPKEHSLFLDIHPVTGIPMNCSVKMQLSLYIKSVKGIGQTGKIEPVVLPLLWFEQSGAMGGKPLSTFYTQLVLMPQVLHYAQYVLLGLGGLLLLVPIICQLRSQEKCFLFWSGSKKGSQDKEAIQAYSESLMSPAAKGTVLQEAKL
SR-BI uptake up: activators of SR-BI mediated DiI-HDL uptake, primary screen, ldlA[mSR-BI] CHO cells, DiI fluorescence; AID 504775, 2011; 3 h; 100 = double the neutral-control signal; activation, % at 12.5 µM; 0.096% of 320,000 active;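 active means mean replicate activation of at least 60% and every replicate at or above 60%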;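 further: 0% = median plate neutral-control signal and 100% = twice that signal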
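System: LDL receptor-deficient CHO ldlA cells overexpressing murine SR-BI | Timing: 3 h uptake period with compound, 37 °C | Medium: HEPES-buffered (25 mM, pH 7.4) F12 plus 0.5% BSA | Dosing: Single-point compound dose | Signal: Bottom-read fluorescence, 550/595 nm | Read-out: Retained DiI signal reflecting DiI-HDL uptake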
* hit, by the source's call; i = inactive; · = no result given. Most compounds without a hit are left out; they make up all but 3.7% or so of the library.

SMILES | GAA850 FXN act | GASC-1 inh | AHR act | SR-BI DiI inh | SR-BI uptake up
CCOC(=O)c1c(NC(=O)C(=O)N/N=C/c2ccccc2O)sc2c1CCCCC2 | -3 | 17 | 1 | 127* | -127
COc1ccc(OC)c(/C=C2\SC(N3CCCCC3)=NC2=O)c1 | 2 | 7 | 74* | 30 | -30
Cc1nnc(NC(=O)c2csc3c2CCC(C)C3)s1 (configuration not stated) | 2 | -14 | 15 | 0 | 0
C/C(CC(=O)Nc1ccc(Cl)c(C(F)(F)F)c1)=N\NC(=O)c1ccccc1O | 5 | -2 | 35 | 17 | -17
COc1ccc(-c2nn(-c3ccccc3)cc2C(N)=O)cc1OC | 3 | -5 | 75* | 12 | -12
Cc1ccc(NC(=O)CSCC(=O)NC2=NCCS2)cc1 | 1 | -3 | 2 | 1 | -1
COc1ccccc1Nc1nc2c(C)cccc2cc1C#N | 0 | -7 | 4 | 24 | -24
CN(C)c1ccc(Nc2cc(Cl)ncn2)cc1 | 4 | -27 | 73* | 10 | -10
CCCCNc1ccc2c(c1)C1CC2CCN1C(=O)OCc1ccccc1 (configuration not stated) | 3 | · | · | -8 | 8
O=c1c(-c2ccco2)[n+]([O-])c2ccccc2n1OCc1ccccc1[N+](=O)[O-] | 3 | -23 | 41 | 30 | -30
O=C(N/N=C/c1cc(Cl)cc(Cl)c1O)c1ccncc1 | -4 | -6 | 19 | 132* | -132
N/C(=N\OC(=O)c1ccc2c(c1)OCO2)c1cccc(Br)c1 | 7 | -12 | 8 | -6 | 6
COc1cccc(/C=N/NC(=O)N/N=C/c2cccc(OC)c2O)c1O | -4 | 0 | 5 | 83* | -83
COc1ccc(Nc2cc(C)nc3ccc(OC)cc23)cc1 | 1 | -5 | 40 | 12 | -12
Clc1ccccc1Cn1nnc2c(NCCN3CCOCC3)ncnc21 | -1 | 91* | 0 | -23 | 23
CC(=O)Nc1cccc(N(C)S(C)(=O)=O)c1 | 3 | 3 | 2 | -24 | 24
Cc1cc(/C=N/NC(=O)c2ccc(CN3CCOCC3)cc2)c(C)n1-c1ccccc1 | 2 | -13 | -1 | 72* | -72
NS(=O)(=O)c1ccc(-c2ccc(/C=C3\C(=O)Nc4ccccc43)o2)cc1 | · | -12 | 74* | · | ·
Nc1nc(-c2ccccc2)c(N=Nc2ccccc2Cl)s1 | 3 | -4 | 19 | 88* | -88
COc1ccc(NC(=O)Nc2ccc(O)c3ccccc23)cc1 | · | -20 | 75* | · | ·
CCCCc1ccc(S(=O)(=O)NC(=O)C2(C)CCN2C(=O)CC2CC2)cc1 (configuration not stated) | 1 | · | · | · | ·
COc1ccc(NC(=O)N(CCO)Cc2cc3c(C)cc(C)cc3[nH]c2=O)cc1 | -3 | 4 | 12 | 18 | -18
Cc1ccccc1CSc1ccc2nnc(-c3ccccn3)n2n1 | 1 | -2 | 5 | 4 | -4
Cc1ccc(CC(=O)N2CCN(S(=O)(=O)c3ccccc3)CC2)cc1C | 2 | 8 | 3 | 3 | -3
Cc1ccc(-c2nnn3c2nc(NCCc2ccc(S(N)(=O)=O)cc2)c2ccccc23)cc1 | 3 | -1 | 37 | -88 | 88*
SMILES | GAA850 FXN act | GASC-1 inh | AHR act | SR-BI DiI inh | SR-BI uptake up
Cc1cc(C(=O)CSc2nc3ccc(Cl)cc3[nH]2)c(C)n1C | 5 | 27 | 79* | 38 | -38
CCC(C)N(C(=O)COC(=O)CNC(=O)c1sc2ccccc2c1Cl)C1CCS(=O)(=O)C1 (configuration not stated) | 2 | -10 | 2 | -20 | 20
COc1ccc(CCNC(=O)c2cccc(NC(=O)CC3SC(N4CCCCC4)=NC3=O)c2)cc1OC (configuration not stated) | 0 | 3 | 6 | 78* | -78
CCN1CCc2c(OCc3ccccc3)cccc2C1=O | -1 | 0 | -1 | 80* | -80
Cc1cc(C)c(NC(=O)Nc2ccc3c(c2)OCO3)c(C)c1 | 4 | 12 | 51* | -15 | 15
COc1ccc(S(=O)(=O)N2CCOC2CNC(=O)C(=O)NCCCN2CCOCC2)cc1 (configuration not stated) | 2 | 7 | 4 | -13 | 13
NCC(c1ccccc1)c1c[nH]c2ccccc12 (configuration not stated) | 0 | -2 | 46 | -10 | 10
Cc1ccc(OCCSc2ncnc3sc(C)c(C)c23)cc1C | -1 | 0 | 1 | i | 950*
CCN(CC)c1ccc(/C=N/NC(=O)c2cccc(S(=O)(=O)Nc3ccccc3OC)c2)c(O)c1 | -11 | 6 | 6 | 132* | -132

Bioassay records: PubChem, several laboratories
